Assay outcomes from PubChem.
Rce1 inhib: yeast Rce1p protease inhibitors, primary screen, biochemical, fluorescence, cell-free homogeneous; CAAX prenyl protease 2 (Saccharomyces cerevisiae (strain ATCC 204508 / S288c)), Q03530; yeast membranes, quenched prenylated peptide cleavage fluorescence; calls only; 290,000 tested, 0.27% active;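 active = fall in fluorescence gain of 50% or more versus controls, with final raw signal at or below 3038400; inconclusive = same 50% fall but final raw signal above 3038400; inactive = fall in fluorescence gain under 50%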;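 also: plate controls were neutral control wells for no effect and wells lacking membranes for full effect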
Target sequence (Q03530 whole entry, looked up): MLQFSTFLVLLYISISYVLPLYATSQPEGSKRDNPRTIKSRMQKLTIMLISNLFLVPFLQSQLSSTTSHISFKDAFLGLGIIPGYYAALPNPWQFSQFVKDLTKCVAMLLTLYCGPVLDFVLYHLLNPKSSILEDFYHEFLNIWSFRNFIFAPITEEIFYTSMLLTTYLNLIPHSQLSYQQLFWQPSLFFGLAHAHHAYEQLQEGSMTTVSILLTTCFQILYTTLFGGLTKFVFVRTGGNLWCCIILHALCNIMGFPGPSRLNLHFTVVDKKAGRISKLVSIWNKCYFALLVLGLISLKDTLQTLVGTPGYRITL
T cell HTS: modulators of CD8 T cell-vesicle binding, primary screen, mouse 2C CD8+ T cells, flow cytometry. 2C CD8+ T cell-vesicle binding; stronger effect = lower value. response (vesicle binding), % at 7 µM. 330,000 tested, 0.068% active;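 active = response, share of CD8 T cells binding vesicles, and their 90th percentile fluorescence all below set limits, cut at about 80% in these data, passing the limit was not always enough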;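 also: values below 100% mean blocked vesicle binding to the CD8+ T cells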
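Assay system – 2C mouse CD8+ T cells · Also added – QL9-loaded Drosophila micro-vesicles · Timing – Cell–vesicle co-incubation 1.5 h at 37 °C, staining 20 min on ice · Signal – flow cytometry of vesicle-bound cells · Measure – percent CD8+ FL2 mean versus row control · Controls – Peptide-free naked vesicles (low) and QL9 vesicles with 0.7% DMSO vehicle (high)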
Myeloid diff MLP: induction of myeloid progenitor differentiation, primary screen, cell-based, flow cytometry, MLPCN library | ER-HoxA9 myeloid progenitors, lysozyme-GFP differentiation | calls only at 10 µM | 360,000 tested, 1% active;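 active = normalized GFP-positive differentiation at or above the plate's own cutoff, the solvent-only control mean plus 3 SD; inconclusive = no clear call, values can overlap the other calls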;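 also: cells exposed to compound for four days before flow analysis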
SKN-1 block: suppressors of acrylamide-induced Pgst-4::GFP reporter in worms, primary screen, SKN-1 inhibitor project, whole organism, uHTS, GFP/RFP fluorescence ratio, strain VP596; C. elegans VP596 Pgst-4::GFP/RFP ratio, 24 h; AID 624304, 2012; inhibition, % at 21.8 µM; 360,000 tested, 0.49% active;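 active = interference check ratio from 0.5 to 1.5 plus GFP to RFP signal ratio inhibition reaching or exceeding a fixed threshold, cut at about 30% in these data, passing the limit was not always enough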
GRK2 aptamer HTS: compounds blocking aptamer binding on GRK2 – biochemical, human GRK2, bead flow cytometry, HTS, primary screen; FAM-aptamer displacement from GRK2; inhibition of aptamer binding, % at 10 µM; 330,000 tested, 0.59% active; AID 488847, 2010;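 active = inhibition of aptamer binding above 40%, roughly 3 SD of noise, on plates passing a quality check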;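 also: median bead fluorescence of bound FAM aptamer so fluorescent compounds give negative values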
Rin1 Abl inh: inhibitors of Rin1-Abl protein binding, primary screen, biochemical, TR-FRET; inhibition, % at 7.35 µM; 360,000 tested, 0.4% active; AID 588664, 2011; Tyrosine-protein kinase ABL1 (Homo sapiens) + Ras and Rab interactor 1 (Homo sapiens), …; in the data active = inhibition above about 5%, passing the limit was not always enough
GRK2 CP1: GRK2 aptamer-displacing inhibitors, retest, confirmation, biochemical, cherry pick 1, bead flow cytometry. shares compounds with GRK2 aptamer HTS. bead-bound GRK2, FAM-aptamer displacement. aptamer displacement, % at 10 µM. 2,000 tested, 4% active. AID 504451, 2011;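 active = aptamer displacement above 40%, near three times the noise of non-fluorescent compounds, on plates passing quality checks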;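 also: negative values mostly reflect intrinsic compound fluorescence rather than true enhancement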
Aptamer quench 1: counter-screen for GRK2 aptamer inhibitors: fluorescent aptamer quenchers; shares compounds with GRK2 aptamer HTS; Fluorescent RNA aptamer beads, quenching, flow cytometry; stronger effect = higher value; fluorescence change (kMESF span), kMESF (concentration not given with the values); 110 tested, under 10 active;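 active = compounds whose bead fluorescence drops by more than 37 kMESF across the dose range, marking them as dye quenchers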
FAM quench CP1: counter-screen for GRK2 aptamer inhibitors: fluorescent aptamer quenchers. shares compounds with GRK2 aptamer HTS. Carboxyfluorescein RNA aptamer on beads, flow cytometry quenching; stronger effect = lower value. fluorescence response (% of DMSO), % at 10 µM. 2,000 tested, under 10 active. AID 504580;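 active = compounds that quench the bead-bound fluorescent RNA probe, cutting fluorescence to under half of the solvent control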;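 also: counterscreen run without GRK2 so only probe quenching by compound is measured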
Numbers without * were called inactive; i = inactive; ? = inconclusive; . = no result shown. An excerpt weighted towards active compounds, which were near 2.6% of everything screened.

SMILES | Rce1 inhib | T cell HTS | Myeloid diff MLP | SKN-1 block | GRK2 aptamer HTS | Rin1 Abl inh | GRK2 CP1 | FAM quench CP1 | others
CCc1nc2ccc(C(=O)Nc3cccc(OCC(=O)N(C)C)c3)cn2c1N(C)Cc1ccc(OC)cc1 | . | . | i | -3.3 | . | 2.9 | . | .
COC(OC)c1ccnc(-c2ccc(OC(=O)c3ccc(F)cc3)cc2)n1 | i | 162.7 | i | -0.2 | 59.0* | -0.6 | 2.1 | 91.4
CC1(C)CC(=O)C(C=NCC2CCN(C(=S)Nc3cccc(Cl)c3)CC2)=C(O)C1 | i | 258.9 | i | 13.8 | 1.0 | 1.0 | . | .
COc1ccc(CNC(=O)C(CC(C)C)NC(=O)c2ccccc2C)cc1 (centres undefined) | i | 155.5 | i | 0.7 | 0.0 | 3.1 | . | .
COc1ccccc1NS(=O)(=O)c1cccc(C(=O)NCc2ccncc2)c1 | i | 324.0 | i | -11.9 | 0.0 | -0.9 | . | .
CC(C)(C)c1ccc(CC(=O)N2CCC2(C)C(=O)Nc2cccc3c2CCCC3)cc1 (centres undefined) | . | . | i | 10.3 | . | 1.9 | . | .
CCCCCC(=O)N1C[C@H](O)[C@@H](n2cc(C3CC3)nn2)C[C@@H]1c1ccc(OC)cc1 | . | . | i | 3.0 | . | 3.1 | . | .
O=C(COC(=O)/C=C/c1ccc2c(c1)OCO2)NCc1ccc(F)cc1 | . | . | i | 8.8 | . | -3.2 | . | .
O=C1CC(=O)N(Cc2ccco2)C(=S)N1 | i | 314.1 | i | 9.8 | 68.0* | 3.7 | -4.5 | 98.6
Cc1ccc(CN(C)C(=O)CCNC(=O)c2ccc(Cl)cc2)o1 | . | . | i | -1.0 | . | -1.2 | . | .
Nc1nc(NCC2CCCO2)nc(Nc2cccc(Cl)c2)c1[N+](=O)[O-] (centres undefined) | i | i | i | 2.4 | 2.0 | -1.2 | . | .
Cc1ccc(C(=O)NCCCNCCCNC(=O)c2ccc(C)nc2)cn1 | i | 297.0 | i | 10.2 | 45.0* | -4.0 | 0.3 | 97.5
O=C(/C=C/c1cccc(F)c1)c1ccc(N2CCOCC2)cc1 | i | 161.5 | i | 9.9 | 1.0 | -2.1 | . | .
CC(=O)Nc1ccc(N(C)C)cc1[N+](=O)[O-] | i | 228.9 | i | -37.2 | 41.0* | -4.7 | 78.5* | 99.6 | Aptamer quench 1=-1.5
Cc1ccc(/C=C2/C(=N)N3N=C(CC(=O)N4CCCC4)SC3=NC2=O)o1 | i | 437.8 | ? | -1.2 | 0.0 | 1.5 | -0.4 | 98.4
C(=N/n1c2ccccc2c2ccccc21)/c1ccco1 | i | 270.1 | i | 51.1* | 96.0* | -2.3 | -0.7 | 100.6
Cc1ccn2c(NC3CCCC3)c(-c3ccncc3)nc2c1 | i | 514.6 | i | 16.8 | 2.0 | -6.2 | . | .
CC(C)(CS(=O)(=O)[O-])NC(=O)CC[N+](C)(C)CCO | i | 276.4 | i | -26.8 | 99.0* | 0.8 | 95.8* | 94.4 | Aptamer quench 1=-2.8
Cc1cc(NC(=O)Nc2cccc(C(F)(F)F)c2)n(C)n1 | i | 92.4 | i | 12.8 | 74.0* | 3.9 | -1.7 | 99.1
Cc1ccc(C)c(NC(=O)CCN2CCCC(C)C2)c1 (centres undefined) | i | 588.8 | i | 14.1 | 0.0 | -1.8 | . | .
O=C(O)CCC(=O)NC1CCCCCCC1 | i | 474.8 | i | 0.3 | 65.0* | -1.9 | 0.1 | 103.6
CNC1(C(N)=O)CCNCC1 | i | 232.3 | i | -4.3 | 11.0 | -0.5 | . | .
CC(c1ccc(F)cc1)n1cc(S(=O)(=O)N2CCCC2)ccc1=O (centres undefined) | . | 168.3 | i | 2.7 | 0.0 | 2.4 | . | .
COc1ccc(NC(=O)Cn2nnc(-c3ccccc3)c2COc2ccc3ccccc3c2)cn1 | . | . | i | 8.7 | . | -2.8 | . | .
CCn1cc(C(=O)NC(C)C)c(=O)c2cc(F)c(N3CCN(C(=O)c4ccco4)CC3)cc21 | i | 267.8 | i | 8.8 | 88.0* | 1.3 | -0.6 | 101.5
SMILES | Rce1 inhib | T cell HTS | Myeloid diff MLP | SKN-1 block | GRK2 aptamer HTS | Rin1 Abl inh | GRK2 CP1 | FAM quench CP1 | others
CC(C)NC(=O)NC(=O)CSc1nnc(COc2ccccc2Cl)o1 | i | 395.7 | i | 8.8 | 71.0* | 2.2 | -2.6 | 103.4
C=C(C)C(=O)Nc1cccc(C2=NOC3(C2)C[C@H](C(N)=O)N(C(=O)CC#N)C3)c1 (some centres undefined) | i | 563.4 | . | . | 67.0* | . | 16.2 | 102.2 | Aptamer quench 1=6.5
CC1C/C(=C/c2ccco2)C(=O)/C(=C/c2ccco2)C1 (centres undefined) | i | 330.7 | . | . | 20.0 | . | . | .
OCc1c(OCc2cccc(F)c2)ccc2ccccc12 | i | 222.1 | i | 9.3 | 0.0 | -4.2 | . | .
Cc1ccc(NC(=O)CS(=O)CC(=O)Nc2ccc(N3CCOCC3)cc2)cc1Cl (centres undefined) | i | 379.7 | i | 11.5 | 70.0* | 3.9 | -4.3 | 91.0
CCCCN(C(=O)COC(=O)c1sccc1C)c1c(N)n(CCC)c(=O)[nH]c1=O | . | . | i | -7.2 | . | -1.6 | . | .
Cc1cc(=O)oc2cc(NC(=O)CN3C(=O)NC(C)(c4ccccc4)C3=O)ccc12 (centres undefined) | i | 824.3 | i | 16.5 | 1.0 | 2.1 | . | .
COc1ccc(CNC(=O)C/C(C)=N/NC(=O)COc2cccc(C)c2)cc1 | i | 120.6 | i | -0.7 | 2.0 | 2.5 | . | .
O=C(N/N=C/c1ccc([N+](=O)[O-])o1)C1CC1 | i | 322.8 | i | 7.7 | 83.0* | 1.7 | 23.3 | 98.9
COC(=O)c1sc2cc(C(F)(F)F)cnc2c1-c1cccnc1 | i | i | i | -16.8 | 12.0 | -0.6 | . | .
C[n+]1ccccc1Nc1cc([N+](=O)[O-])ccc1N | i | 144.5 | i | -0.1 | 0.0 | -3.7 | . | .
COc1ccc([C@@H]2CC=C(C(=O)O)[C@H](c3ccc(Cl)cc3)N2S(=O)(=O)c2ccc(Cl)cc2)cc1 | . | 297.7 | i | 3.1 | 49.0* | 2.5 | -6.4 | 100.6
COc1cccc(/C=C2\Oc3ccc(O)cc3C2=O)c1O | i | 111.6 | i | 25.8 | 0.0 | 0.0 | . | .
CCN(c1ccccc1)c1nc2ccsc2c(=O)s1 | i | 411.5 | i | 0.8 | 0.0 | -10.2 | . | .
